Experimental data: ChEMBL document CHEMBL1133298, “N1-Arylsulfonyl-N2-(1-aryl)ethyl-3-phenylpropane-1,2-diamines as novel calcimimetics acting on the calcium sensing receptor” (Bioorg Med Chem Lett, 2000)

Target: T1, Extracellular calcium-sensing receptor (Rattus norvegicus) (UniProt P48442)
T1 sequence (whole entry): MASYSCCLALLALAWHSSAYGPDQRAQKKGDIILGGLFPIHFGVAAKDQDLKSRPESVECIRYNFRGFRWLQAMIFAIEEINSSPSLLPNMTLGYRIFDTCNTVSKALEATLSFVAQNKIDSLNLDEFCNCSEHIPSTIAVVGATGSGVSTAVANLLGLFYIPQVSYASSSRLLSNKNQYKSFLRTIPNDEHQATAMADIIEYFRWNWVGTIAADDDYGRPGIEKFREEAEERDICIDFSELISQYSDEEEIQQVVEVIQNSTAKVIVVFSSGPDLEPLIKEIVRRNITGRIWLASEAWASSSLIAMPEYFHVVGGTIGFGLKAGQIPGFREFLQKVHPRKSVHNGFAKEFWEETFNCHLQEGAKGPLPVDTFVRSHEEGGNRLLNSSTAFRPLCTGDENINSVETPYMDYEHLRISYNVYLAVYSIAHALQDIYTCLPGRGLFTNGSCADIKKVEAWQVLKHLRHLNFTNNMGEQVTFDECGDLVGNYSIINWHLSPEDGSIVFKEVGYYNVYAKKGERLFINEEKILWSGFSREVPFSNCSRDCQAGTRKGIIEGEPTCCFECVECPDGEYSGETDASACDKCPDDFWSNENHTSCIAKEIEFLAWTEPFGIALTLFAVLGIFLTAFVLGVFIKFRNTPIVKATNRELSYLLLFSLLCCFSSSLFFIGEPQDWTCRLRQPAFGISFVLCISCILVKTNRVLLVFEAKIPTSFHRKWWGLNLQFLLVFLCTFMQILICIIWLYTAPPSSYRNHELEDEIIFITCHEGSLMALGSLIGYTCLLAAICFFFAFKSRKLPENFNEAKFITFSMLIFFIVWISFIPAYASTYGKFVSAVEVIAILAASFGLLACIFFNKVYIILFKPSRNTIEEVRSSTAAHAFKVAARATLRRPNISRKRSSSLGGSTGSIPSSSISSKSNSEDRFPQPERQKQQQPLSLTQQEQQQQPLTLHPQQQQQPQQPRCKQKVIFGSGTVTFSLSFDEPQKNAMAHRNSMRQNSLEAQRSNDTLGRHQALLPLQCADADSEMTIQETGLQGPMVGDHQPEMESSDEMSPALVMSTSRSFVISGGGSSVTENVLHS
Assay: Compound was evaluated for accumulation of [3H]- IP in CHO (CaSR) cells expressing rat cloned calcium sensing receptor
Assay type: functional, cell-based
Procedure, shortened: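 CHO cells stably transfected with calcium sensing receptor cloned from rat brain. Grown in basal Ham's F-12 (0.3 mM Ca2+, 0.6 mM Mg2+) and prelabeled overnight with 0.5 µCi/mL myo-[3H]inositol. Drugs were made up at 10 mM in ethanol (stock), diluted in basal medium and tested at 10 µM with 2 mM extracellular Ca2+ at 37 °C. [3H]IP accumulation (phospholipase C activity) is given as % of the maximal response to 10 mM Ca2+, mean ±S.E.M.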

| Accumulation [%] | SMILES |
| --- | --- |
| 34 | COc1ccc(S(=O)(=O)NC(CNC(C)c2cccc(OC)c2)Cc2ccccc2)cc1 (centres undefined) |
| 38 | CC(NCC(Cc1ccccc1)NS(=O)(=O)c1ccc(Cl)cc1)c1cccc2ccccc12 (centres undefined) |
| 80 | COc1ccc(S(=O)(=O)NC(CNC(C)c2cccc3ccccc23)Cc2ccccc2)cc1 (centres undefined) |
| 79 | CC(NCC(Cc1ccccc1)NS(=O)(=O)c1ccccc1Cl)c1cccc2ccccc12 (centres undefined) |
| 60 | COc1ccc(S(=O)(=O)NC(CNC(C)c2cccc3ccccc23)Cc2ccccc2Cl)cc1 (centres undefined) |
| 28 | CC(NCC(Cc1ccccc1)NS(=O)(=O)c1ccc([N+](=O)[O-])cc1)c1cccc2ccccc12 (centres undefined) |
| 78 | CC(NCC(Cc1ccccc1)NS(=O)(=O)c1ccccc1)c1cccc2ccccc12 (centres undefined) |
| 36 | COc1cccc(C(C)NCC(Cc2ccccc2)NS(=O)(=O)c2ccc(C)cc2)c1 (centres undefined) |
| 45 | COc1ccc(CC(CNC(C)c2cccc3ccccc23)NS(=O)(=O)c2ccc(OC)cc2)cc1 (centres undefined) |
| 47 | COc1ccc(S(=O)(=O)NC(CNC(C)c2cccc3ccccc23)Cc2ccc3c(c2)OCO3)cc1 (centres undefined) |
| 106 | COc1cccc([C@@H](C)NCCCc2ccccc2Cl)c1 |
| 2 | CC(NCC(Cc1ccccc1)NS(=O)(=O)c1ccc(N)cc1)c1ccccc1 (centres undefined) |
| 68 | Cc1ccc(S(=O)(=O)NC(CNC(C)c2cccc3ccccc23)Cc2ccccc2)cc1 (centres undefined) |
| 27 | CC(NCC(Cc1ccccc1)NS(=O)(=O)c1ccc(C(F)(F)F)cc1)c1cccc2ccccc12 (centres undefined) |
| 16 | Cc1ccc(S(=O)(=O)NC(CNC(C)c2ccccc2)Cc2ccccc2)cc1 (centres undefined) |
| 97 | COc1ccc(S(=O)(=O)NC(CNC(C)c2cccc3ccccc23)Cc2ccccc2)cc1OC (centres undefined) |
| 83 | CC(NCC(Cc1ccccc1)NS(=O)(=O)c1cccc(Cl)c1)c1cccc2ccccc12 (centres undefined) |
| 8 | CC(NCC(Cc1ccccc1)NS(=O)(=O)c1ccc([N+](=O)[O-])cc1)c1ccccc1 (centres undefined) |
| 65 | COc1ccc(S(=O)(=O)NC(CNC(C)c2cccc3ccccc23)Cc2ccccc2OC)cc1 (centres undefined) |
